Assay outcomes: PubChem, The Scripps Research Institute Molecular Screening Center
OXTR ag – activates the human oxytocin receptor | P30559 | CHO-OTR cells, Fluo-8 calcium fluorescence; normalized: DMSO 0%, oxytocin 100% | activation, % at 3 µM | hit rate 0.32% among 320,000;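 active means activation above the mean of all tested compounds plus 3 SD, cutoff set per screening run, cut at about 20% in these data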;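 further: peak over basal fluorescence ratio from a 100 s FLIPR kinetic read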
V1aR counter – activates human V1a receptor in oxytocin agonist counter-screen | CHO-V1R cells, Fluo-8 calcium fluorescence, agonist mode; 0% DMSO, 100% 3 nM vasopressin | activation, % at 3 µM | hit rate 0.25% among 320,000;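 active means activation above the mean activation of all tested compounds plus 3 SD, per screening run, cut at about 20% in these data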;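 further: signal is peak over basal fluorescence ratio across a 100 second FLIPR read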
OX1R antag-1 – antagonists of human orexin 1 receptor. CHO/OX1R cells, Fluo-8 calcium fluorescence, orexin A. inhibition, % at 5 µM. hit rate 0.43% among 330,000. AID 434989;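 active means inhibition above its plate's threshold, mean inhibition of all tested compounds on the plate plus 3 SD, cut at about 37% in these data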;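 further: 0% = orexin A challenge wells and 100% = SB-334867-A antagonist wells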
Target sequence (O43613 whole entry, looked up): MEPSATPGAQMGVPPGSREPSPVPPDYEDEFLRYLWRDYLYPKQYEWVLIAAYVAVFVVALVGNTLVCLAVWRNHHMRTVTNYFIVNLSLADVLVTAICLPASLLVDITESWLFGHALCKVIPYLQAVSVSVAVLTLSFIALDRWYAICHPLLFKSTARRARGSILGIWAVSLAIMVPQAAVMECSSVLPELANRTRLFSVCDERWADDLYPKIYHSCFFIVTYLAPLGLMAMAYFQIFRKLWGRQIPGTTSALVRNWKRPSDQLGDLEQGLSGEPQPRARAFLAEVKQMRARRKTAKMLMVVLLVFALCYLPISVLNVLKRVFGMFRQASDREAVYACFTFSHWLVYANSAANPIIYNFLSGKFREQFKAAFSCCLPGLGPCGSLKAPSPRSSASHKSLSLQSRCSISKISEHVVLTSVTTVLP
CHO parental Ca – counter-screen for OX1R antagonists: effect in parental CHO cells; parental CHO-K1, ATP-induced calcium, Fluo-8 fluorescence; inhibition, % at 5.6 µM; hit rate 0.63% among 330,000; AID 463079;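 active means inhibition above that plate's mean sample inhibition plus 3 SD, cut at about 26% in these data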;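 further: 0% = ATP-challenged DMSO wells and 100% = DMSO wells without ATP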
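Assay system – parental CHO cells · Reagent – ATP stimulus · Detection – intracellular calcium via Fluo-8 no-wash fluorescent dye · Evaluation – percent inhibition of ATP-evoked calcium rise, normalized to controls · Controls – ATP wells versus no-ATP DMSO wells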
OXTR potentiate – potentiators of human oxytocin receptor; P30559; CHO-OTR cells, Fluo-8 calcium fluorescence, potentiator mode; 0% = oxytocin EC15, 100% = EC100; activation, % at 3 µM; hit rate 0.061% among 320,000;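 active means activation above that plate's cutoff, the mean activation of tested compounds plus 3 SD, cut at about 6.6% in these data, passing the limit was not always enough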;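 further: 100% uses oxytocin at 75 nM as the full agonist control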
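System: human OTR in CHO cells / Also added: sub-maximal oxytocin, roughly EC15 / Control set: EC15 oxytocin low, 75 nM oxytocin high / Schedule: 6 min compound pre-incubation at room temperature, 100 s kinetic read / Compound: single-point 3.0 µM / Replication: singlicate / Technique: Fluo-8 calcium dye fluorescence / Read-out basis: % activation of max/min ratio relative to oxytocin controls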
OX1R antag-2 – blocks the human orexin 1 receptor. O43613. OX1R-expressing cells, FRET antagonist read-out. inhibition, % at 6.6 µM. hit rate 1.8% among 330,000. AID 485270; in the data active means inhibition mostly above about 38%, no sharp cut-off; inactive means mostly below about 40%;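 further: 0% = agonist challenge alone and 100% = reference antagonist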
OX1R Ca confirm – OX1R (human) antagonism, confirmed; shares compounds with OX1R antag-1; CHO/OX1R cells, orexin A calcium Fluo-8 fluorescence; inhibition, % at 5 µM; hit rate 38% among 1,100; in the data active means inhibition above about 29%;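 further: 0% = agonist challenge alone and 100% = reference antagonist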
CHO Ca triplic – counter-screen: parental CHO calcium response change, triplicate; shares compounds with OX1R antag-1; parental CHO-K1, ATP-induced calcium, Fluo-8 fluorescence; inhibition, % at 5.6 µM; hit rate 9.3% among 1,100; AID 492965;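 active means inhibition above a per-plate limit, the mean inhibition of that plate's test compounds plus 3 SD, cut at about 25% in these data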;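 further: 0% = ATP challenge with DMSO and 100% = DMSO without ATP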
OX1R HTRF conf – confirmation of human orexin 1 receptor antagonists, HTRF format | inhibition, % at 6.6 µM | hit rate 49% among 1,800 | OX1R-expressing cells, HTRF antagonist assay | shares compounds with OX1R antag-2; in the data active means inhibition above about 55%;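 further: CHO cells expressing OX1R stimulated with orexin A at about EC80; 0% = agonist challenge alone and 100% = reference antagonist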
CHO-K1 HTRF cnt – signal in parental CHO-K1 cells, OX1R antagonist counter-screen; inhibition, % at 6.6 µM; hit rate 48% among 1,800; AID 493232; shares compounds with OX1R antag-2; HTRF counterscreen; in the data active means inhibition above about 17%;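 further: 0% = agonist challenge with vehicle and 100% = vehicle alone without agonist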
* hit, by the source's call; / = no result shown. Most compounds without a hit are left out; they make up all but 2.7% or so of the library.

SMILES	OXTR ag	V1aR counter	OX1R antag-1	CHO parental Ca	OXTR potentiate	OX1R antag-2	OX1R Ca confirm	CHO Ca triplic	OX1R HTRF conf	CHO-K1 HTRF cnt
CCOCCCNc1nc2c(C)cccn2c(=O)c1/C=C1\SC(=S)N(CC(C)C)C1=O	1	1	-1	1	-14	12	/	/	/	/
O=C1CCCN2N=C(SCC(=O)Nc3cccc(Cl)c3)SC2=N1	11	13	-17	-6	-12	17	/	/	/	/
Cc1cccc(NC(=O)c2cc(-c3cc(C)cc(C)c3O)n[nH]2)c1	5	5	40	7	-18	64*	17	4	69*	13
N#C/C(=N\Nc1cccc([N+](=O)[O-])c1)C(=O)c1ccc(Br)cc1	12	8	42*	26	-16	94*	21	50*	39	19*
CC(=O)c1c(C)[nH]c(C(=O)CSc2nc3ccccc3c(=O)n2CCCO)c1C	0	1	28	-11	-32	1	14	-3	/	/
CCCCNC(=O)CCC(=O)NNc1nc2ccccc2c2nc(-c3ccccc3)nn12	1	-1	41	-26	-10	77*	33*	-21	92*	-8
CCOC(=O)c1ccc(S(=O)(=O)N2CCN(S(=O)(=O)CC)CC2)cc1	1	2	-5	-7	-11	10	/	/	/	/
COc1cccc(NC(=O)CN2C(=O)C(c3ccc(C)cc3)=NC23CCCCCC3)c1	-2	-1	41*	-28	-7	75*	47*	0	87*	3
Cc1cc2nc(-c3cccnc3SCC(=O)NCc3ccco3)[nH]c2cc1C	0	0	26	-14	-3	14	-3	-3	/	/
Cc1ccc(S(=O)(=O)N2CCCC2C(=O)Nc2nc3c(s2)CCCC3)cc1 (configuration not stated)	6	5	44*	-18	-12	78*	31*	-14	93*	1
COc1cc(C(=O)OCC(=O)N2c3ccccc3NC(=O)C2(C)C)ccc1OCC(C)C	-1	-1	28	7	-14	56*	23	-3	56*	6
CSc1nc2ccc3nc(NC(=O)c4cccs4)sc3c2s1	0	0	56*	-13	-6	81*	85*	-9	95*	9
COc1ccc(/C=N/Nc2snc(SC)c2C#N)cc1OC	0	0	74*	-17	-9	109*	53*	-2	96*	17*
CCn1c2ccccc2c2cc(NC(=O)c3cccc(OC)c3)ccc21	0	0	97*	-8	-8	104*	97*	-12	103*	14
C=CCNC(=O)c1ccc(NC(=O)C2=CSCCO2)cc1	0	0	-3	-6	-8	5	/	/	/	/
CCOc1ccccc1N(C)C(=O)c1ccc2c(=O)n3c(nc2c1)CCCCC3	0	1	-17	-15	-8	-2	/	/	/	/
CCCCNC(=O)N1CCN(Cc2ccc(F)cc2)CC1	0	0	-5	-7	-10	5	/	/	/	/
O=C(C1CCN(S(=O)(=O)c2ccccc2F)CC1)N1CCc2ccccc2C1	1	1	-4	0	-6	23	/	/	/	/
Cc1cccc(C2c3[nH]c4ccccc4c3CCN2C(=O)Cc2nc(-c3ccccc3)n[nH]2)n1 (configuration not stated)	0	2	41	10	-7	10	18	-20	/	/
O=C(O)CN1C(=O)/C(=C/c2cccc(Cl)c2)Oc2ccccc21	0	1	32	-8	0	77*	13	-3	66*	11
Cc1ccc(-c2c(C(=O)N/N=C/c3ccc4c(c3)OCO4)nnn2-c2nonc2N)cc1	15	4	46	-11	-9	74*	28	3	88*	0
O=[N+]([O-])c1ccc(N/N=C/c2ccccc2O)cc1	6	7	34	27	-22	17	24	17	/	/
CCOC(=O)c1c(C)[nH]c(C)c1C(=O)Cn1nnc(-c2ccccc2C)n1	3	3	29	6	-13	54*	29*	7	65*	7
Cc1cc(CNC(=O)COc2ccc(F)cc2F)c2ccccc2n1	5	7	-7	-10	-14	30	/	/	/	/
CC[C@@]1(C(=O)OC)N[C@H](CN(C)C(=O)NC(C)C)[C@@H]2C(=O)N(C)C(=O)[C@@H]21	1	0	-4	-5	1	-1	/	/	/	/
SMILES	OXTR ag	V1aR counter	OX1R antag-1	CHO parental Ca	OXTR potentiate	OX1R antag-2	OX1R Ca confirm	CHO Ca triplic	OX1R HTRF conf	CHO-K1 HTRF cnt
Cc1ccc(NC(=O)c2ccc([N+](=O)[O-])s2)cc1S(=O)(=O)N1CCOCC1	11	8	11	7	-10	19	/	/	/	/
CCN(C[C@H]1N[C@@](Cc2ccccc2)(C(=O)OC)[C@H]2C(=O)N(C)C(=O)[C@@H]12)C(C)=O	1	2	-3	-11	6	6	/	/	/	/
COc1ccc(-c2cc(-c3ccc(OC)c(OC)c3)n[nH]2)c(O)c1	3	5	35	19	-14	40	4	-11	/	/
O=C1C2C3C=CC(C4CC34)C2C(=O)N1/N=C/c1ccc([N+](=O)[O-])o1 (configuration not stated)	0	0	-11	-5	-4	57	/	/	/	/
O=C(Nc1ccccc1)[C@@H]1CC=C[C@@H]2CCN(Cc3ccc(Cl)c(Cl)c3)C(=O)[C@@H]21	2	0	66*	-27	-7	85*	56*	-18	92*	2
Cc1nn(C)c(C(=O)Nc2ccc(Cl)c([N+](=O)[O-])c2)c1Cl	1	3	36	3	-9	5	2	0	/	/
COc1ccc(S(=O)(=O)N2CCCC2C(=O)Nc2nc3c(s2)CCCC3)cc1 (configuration not stated)	2	4	45*	-36	-2	95*	44*	-5	88*	2
O=C(CN(C(=O)c1ccccc1Cl)C1CCCCC1)Nc1ccc(Cl)c([N+](=O)[O-])c1	1	2	36	11	-22	18	20	6	/	/
Cc1ccc(N(CC(=O)NCCc2ccc(Cl)cc2)S(=O)(=O)c2c(C)noc2C)cc1	-2	0	34	-32	-11	49*	60*	-16	86*	3
O=C1CSC(c2cccc([N+](=O)[O-])c2)N1c1ccc(O)cc1 (configuration not stated)	1	0	-13	-9	-8	13	/	/	/	/
